ChEMBL document CHEMBL1145889, “Potent and selective inhibitors of platelet-derived growth factor receptor phosphorylation. 3. Replacement of quinazoline moiety and improvement of metabolic polymorphism of 4-[4-(N-substituted (thio)carbamoyl)-1-piperazinyl]-6,7-dimethoxyquinazoline derivatives” (J Med Chem, 2003)

Assays:
Format in all cases: ADME, organism-based
[1] = Plasma clearance was determined after administering 1 mg/kg of compound intravenously in rat no.10 belonging to the phenotype […] (poor metaboliser); parameters: dose 1 mg/kg, route intravenous; conditions: iv
Summary of the method: (§1)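 Male Sprague–Dawley rats (n = 4) were first phenotyped by a 3 mg/kg oral dose. Plasma taken at 30 min was run on HPLC, and a metabolite peak present marked EM, absent marked PM. After a 1-week washout, each phenotype (n = 2) received 1 mg/kg intravenously. Plasma concentration was determined by HPLC.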

[2] = Plasma clearance was determined after administering 1 mg/kg of compound intravenously in rat no.11 belonging to the phenotype […] (poor metaboliser); parameters: dose 1 mg/kg, route intravenous; conditions: iv; summary of the method: as §1
[3] = Plasma clearance was determined after administering 1 mg/kg of compound intravenously in rat no.8 belonging to the phenotype EM (extensive metaboliser); parameters: dose 1 mg/kg, route intravenous; conditions: iv; summary of the method: as §1
[4] = Plasma clearance was determined after administering 1 mg/kg of compound intravenously in rat no.9 belonging to the phenotype EM (extensive metaboliser); parameters: dose 1 mg/kg, route intravenous; conditions: iv; summary of the method: as §1
[5] = Volume of distribution at steady state was determined after administering 1 mg/kg of compound intravenously in rat no.11 belonging to the phenotype EM (poor metaboliser); parameters: dose 1 mg/kg, route intravenous; conditions: in vivo, iv, read-out: Vdss; summary of the method: as §1
[6] = Volume of distribution at steady state was determined after administering 1 mg/kg of compound intravenously in rat no.8 belonging to the phenotype EM (extensive metaboliser); parameters: dose 1 mg/kg, route intravenous; conditions: in vivo, iv, read-out: Vdss; summary of the method: as §1
[7] = Volume of distribution at steady state was determined after administering 1 mg/kg of compound intravenously in rat no.9 belonging to the phenotype EM (extensive metaboliser); parameters: dose 1 mg/kg, route intravenous; conditions: in vivo, iv, read-out: Vdss; summary of the method: as §1
[8] = Half-life period of intravenously administered compound (1 mg/kg) in rat no.10 belonging to the phenotype […] (poor metaboliser); conditions: in vivo, iv; summary of the method: as §1
[9] = Half-life period of intravenously administered compound (1 mg/kg) in rat no.11 belonging to the phenotype […] (poor metaboliser); conditions: in vivo, iv; summary of the method: as §1
[10] = Half-life period of intravenously administered compound (1 mg/kg) in rat no.8 belonging to the phenotype EM (extensive metaboliser); conditions: in vivo, iv; summary of the method: as §1
[11] = Half-life period of intravenously administered compound (1 mg/kg) in rat no.9 belonging to the phenotype EM (extensive metaboliser); conditions: in vivo, iv; summary of the method: as §1
[12] = Pharmacokinetic parameter (AUC) was determined after administering 1 mg/kg of compound intravenously in rat no.10 belonging to the phenotype […] (poor metaboliser); parameters: dose 1 mg/kg, route intravenous; conditions: in vivo, iv; summary of the method: as §1
[13] = Pharmacokinetic parameter (AUC) was determined after administering 1 mg/kg of compound intravenously in rat no.11 belonging to the phenotype […] (poor metaboliser); parameters: dose 1 mg/kg, route intravenous; conditions: in vivo, iv; summary of the method: as §1
[14] = Pharmacokinetic parameter (AUC) was determined after administering 1 mg/kg of compound intravenously in rat no.8 belonging to the phenotype EM (extensive metaboliser); parameters: dose 1 mg/kg, route intravenous; conditions: in vivo, iv; summary of the method: as §1
[15] = Pharmacokinetic parameter (AUC) was determined after administering 1 mg/kg of compound intravenously in rat no.9 belonging to the phenotype EM (extensive metaboliser); parameters: dose 1 mg/kg, route intravenous; conditions: in vivo, iv; summary of the method: as §1
[16] = Volume of distribution at steady state was determined after administering 1 mg/kg of compound intravenously in rat no.10 belonging to the phenotype […] (poor metaboliser); parameters: dose 1 mg/kg, route intravenous; conditions: in vivo, iv, read-out: Vdss; summary of the method: as §1
[17] = read-out: T1/2 alpha (converted)
[18] = read-out: T1/2 beta (converted)

- clearance [1]: 13.1 mL/min/kg
- clearance [2]: 17.5 mL/min/kg
- clearance [3]: 14.4 mL/min/kg
- clearance [4]: 13.2 mL/min/kg
- Vd [5]: 0.286 L/kg
- Vd [6]: 0.215 L/kg
- Vd [7]: 0.252 L/kg
- half-life [8, 17]: 1.9 min
- half-life [8, 18]: 15.5 min
- half-life [9, 17]: 3.58 min
- half-life [9, 18]: 13.1 min
- half-life [10, 17]: 2.69 min
- half-life [10, 18]: 13.8 min
- half-life [11, 17]: 2.99 min
- half-life [11, 18]: 15.7 min
- AUC [12]: 1280 ng·h/mL
- AUC [13]: 950 ng·h/mL
- AUC [14]: 1160 ng·h/mL
- AUC [15]: 1260 ng·h/mL
- Vd [16]: 0.232 L/kg
SMILES: COCCOc1cc2c(N3CCN(C(=O)Nc4ccc(C#N)cc4)CC3)ncnc2cc1OC
